In ChEMBL document CHEMBL1811838, “Antimalarial activity of natural and synthetic prodiginines” (J Med Chem, 2011):
Active and inactive are the calls of the source. The rule behind the calls is not given here.

Test system: Plasmodium yoelii
Test: Antimalarial activity Plasmodium yoelii infected in CF-1 mouse assessed as complete parasite clearance at 100 mg/kg, po qd for 3 days administered 24 hrs after infection measured after 24 hrs last dose
Assay type: functional, organism-based
Design: dose 100 mg/kg
Details: not given
Procedure, shortened: (§1)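 Female outbred CF-1 mice infected iv (tail vein) with 5 × 10^5 P. yoelii Kenya-infected erythrocytes. Groups of five given compound or vehicle alone by gavage in caprylic/capric triglyceride once daily for 3 days starting 24 h post-infection. One day after last dose, Giemsa-stained thin smears scored microscopically for % infected erythrocytes vs untreated controls. Group mean weight day 3 vs day 0. Smear-negative mice followed; parasite-free at 28 days counted cured.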
For `CCC1CCCCCCCCC2=N/C(=C\c3[nH]c(-c4ccc[nH]4)cc3OC)C1=C2` (configuration not stated) [METACYCLOPRODIGININE], the Activity was “Active”.

Test system: Plasmodium falciparum
Test: Antimalarial activity multidrug-resistant Plasmodium falciparum Dd2 after 72 hrs by SYBR Green I based fluorescence assay
Assay type: functional, organism-based
Details: Dd2, 72 h
Procedure, shortened: (§2)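 P. falciparum (D6 pansensitive; Dd2 MDR) cultured under standard conditions and grown 72 h with varying compound concentrations, chloroquine positive control or no drug, each condition in quadruplicate. Growth measured by SYBR Green I fluorescence with minor modifications; IC50 = concentration inhibiting growth by 50%.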
Molecule `CCCCCCc1cc(Cc2ccc(Cl)cc2)c(/C=C2\N=C(c3ccc[nH]3)C=C2OC)[nH]1` has an IC50 of 1.8 nM. Work on `COC1=CC(c2ccc[nH]2)=N/C1=C\c1[nH]ccc1Cc1ccc(Cl)cc1` yielded an IC50 of 81 nM. With `COC1=CC(c2ccc[nH]2)=N/C1=C\c1[nH]c(Cc2ccc(Cl)cc2)cc1Cc1ccc(Cl)cc1` the IC50 was 4.8 nM. For `CCCCCCCCc1cc(CCC)c(/C=C2\N=C(c3ccc[nH]3)C=C2OC)[nH]1`, the IC50 was 2.7 nM.

Test system: not listed separately
Test: Toxicity in C57BL/6J mouse splenic lymphocytes after 72 hrs by Alamar blue Assay
Assay type: cell-based
Details: splenic lymphocyte
Procedure, shortened: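 Splenic lymphocytes from C57BL/6J mice washed, then stimulated with 1 μg/mL concanavalin A in RPMI/10% FBS with 50 μM β-mercaptoethanol. Seeded at 2 × 10^5 cells/well with serially diluted compound for 72 h at 37 °C, 5% CO2. Resazurin added (final 10 μM) for another 24 h; fluorescence read at ex 560/em 590 nm.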
Molecule `CCCCCCc1cc(Cc2ccc(Cl)cc2)c(/C=C2\N=C(c3ccc[nH]3)C=C2OC)[nH]1` has an IC50 of less than 125 nM. `COC1=CC(c2ccc[nH]2)=N/C1=C\c1[nH]ccc1Cc1ccc(Cl)cc1` showed an IC50 of less than 125 nM. In the case of `COC1=CC(c2ccc[nH]2)=N/C1=C\c1[nH]c(Cc2ccc(Cl)cc2)cc1Cc1ccc(Cl)cc1`, the IC50 is reported as less than 125 nM. `CCCCCCCCc1cc(CCC)c(/C=C2\N=C(c3ccc[nH]3)C=C2OC)[nH]1` showed an IC50 of less than 125 nM.

Test system: Mus musculus
Test: Toxicity in Plasmodium yoelii infected CF-1 mouse assessed as weight loss at 25 mg/kg, po qd for 3 days relative to control
Assay type: organism-based
Design: dose 25 mg/kg, route oral
Details: in vivo, 72 h
Procedure, shortened: (§3)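 Female outbred CF-1 mice were infected i.v. via the tail vein with 5 × 10^5 P. yoelii Kenya-infected erythrocytes, in groups of five. Compound or vehicle alone was given by gavage in caprylic/capric triglyceride once daily for 3 days, starting 24 h post-infection. One day after the last dose, Giemsa-stained thin smears were scored by microscopy for % parasitemia versus untreated controls. Group mean weight was recorded as day 3 versus day 0.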
For `CCCCCCc1cc(Cc2ccc(Cl)cc2)c(/C=C2\N=C(c3ccc[nH]3)C=C2OC)[nH]1`, the Activity was 96%. `COC1=CC(c2ccc[nH]2)=N/C1=C\c1[nH]ccc1Cc1ccc(Cl)cc1` gave an Activity of 105%. With `COC1=CC(c2ccc[nH]2)=N/C1=C\c1[nH]c(Cc2ccc(Cl)cc2)cc1Cc1ccc(Cl)cc1` the Activity was 102.5%. Work on `CCCCCCCCc1cc(CCC)c(/C=C2\N=C(c3ccc[nH]3)C=C2OC)[nH]1` yielded an Activity of 92.4%.

Test system: Plasmodium yoelii
Test: Antimalarial activity Plasmodium yoelii infected in CF-1 mouse assessed as reduction of parasitemia at 5 mg/kg, po qd for 3 days administered 24 hrs after infection measured after 24 hrs last dose relative to control
Assay type: functional
Design: scale not given: the % may be the effect or the level left
Details: not given
Procedure, shortened: as §3
In the case of `CCCCCCc1cc(Cc2ccc(Cl)cc2)c(/C=C2\N=C(c3ccc[nH]3)C=C2OC)[nH]1`, the Activity is reported as 99%. With `COC1=CC(c2ccc[nH]2)=N/C1=C\c1[nH]ccc1Cc1ccc(Cl)cc1` the Activity was 38%. For `COC1=CC(c2ccc[nH]2)=N/C1=C\c1[nH]c(Cc2ccc(Cl)cc2)cc1Cc1ccc(Cl)cc1`, the Activity was 92%. `CCCCCCCCc1cc(CCC)c(/C=C2\N=C(c3ccc[nH]3)C=C2OC)[nH]1` gave an Activity of 90%.

Test system: Plasmodium yoelii
Test: Antimalarial activity Plasmodium yoelii infected in CF-1 mouse assessed as reduction of parasitemia at 25 mg/kg, po qd for 3 days administered 24 hrs after infection measured after 24 hrs last dose relative to control
Assay type: functional
Design: scale not given: the % may be the effect or the level left
Details: not given
Procedure, shortened: as §1
`CCC1CCCCCCCCC2=N/C(=C\c3[nH]c(-c4ccc[nH]4)cc3OC)C1=C2` (configuration not stated) [METACYCLOPRODIGININE] gave an Activity greater than 99%. Work on `CCCCCCc1cc(Cc2ccc(Cl)cc2)c(/C=C2\N=C(c3ccc[nH]3)C=C2OC)[nH]1` yielded an Activity of 100%. Work on `COC1=CC(c2ccc[nH]2)=N/C1=C\c1[nH]ccc1Cc1ccc(Cl)cc1` yielded an Activity of 90%. For `COC1=CC(c2ccc[nH]2)=N/C1=C\c1[nH]c(Cc2ccc(Cl)cc2)cc1Cc1ccc(Cl)cc1`, the Activity was 100%. For `CCCCCCCCc1cc(CCC)c(/C=C2\N=C(c3ccc[nH]3)C=C2OC)[nH]1`, the Activity was 100%.

Test system: Plasmodium falciparum
Test: Antimalarial activity Plasmodium falciparum D6 after 72 hrs by SYBR Green I based fluorescence assay
Assay type: functional, organism-based
Details: D6, 72 h
Procedure, shortened: as §2
`CCC1CCCCCCCCC2=N/C(=C\c3[nH]c(-c4ccc[nH]4)cc3OC)C1=C2` (configuration not stated) [METACYCLOPRODIGININE] gave an IC50 of 1.7 nM. `CCCCCCc1cc(Cc2ccc(Cl)cc2)c(/C=C2\N=C(c3ccc[nH]3)C=C2OC)[nH]1` showed an IC50 of 2 nM. Molecule `COC1=CC(c2ccc[nH]2)=N/C1=C\c1[nH]ccc1Cc1ccc(Cl)cc1` has an IC50 of 65 nM. For `COC1=CC(c2ccc[nH]2)=N/C1=C\c1[nH]c(Cc2ccc(Cl)cc2)cc1Cc1ccc(Cl)cc1`, the IC50 was 6.1 nM. With `CCCCCCCCc1cc(CCC)c(/C=C2\N=C(c3ccc[nH]3)C=C2OC)[nH]1` the IC50 was 2.9 nM.

Test system: Mus musculus
Test: Toxicity in Plasmodium yoelii infected CF-1 mouse assessed as weight loss at 5 mg/kg, po qd for 3 days relative to control
Assay type: organism-based
Design: dose 5 mg/kg, route oral
Details: in vivo, 72 h
Procedure, shortened: as §3
Molecule `CCCCCCc1cc(Cc2ccc(Cl)cc2)c(/C=C2\N=C(c3ccc[nH]3)C=C2OC)[nH]1` has an Activity of 100.3%. `COC1=CC(c2ccc[nH]2)=N/C1=C\c1[nH]ccc1Cc1ccc(Cl)cc1` showed an Activity of 101.2%. Molecule `COC1=CC(c2ccc[nH]2)=N/C1=C\c1[nH]c(Cc2ccc(Cl)cc2)cc1Cc1ccc(Cl)cc1` has an Activity of 107.5%. With `CCCCCCCCc1cc(CCC)c(/C=C2\N=C(c3ccc[nH]3)C=C2OC)[nH]1` the Activity was 100.1%.

Test system: Mus musculus
Test: Toxicity in Plasmodium yoelii infected CF-1 mouse assessed as temporary weight loss at 100 mg/kg, po qd for 3 days
Assay type: organism-based
Design: dose 100 mg/kg, route oral
Details: in vivo, 72 h
Procedure, shortened: as §1
With `CCC1CCCCCCCCC2=N/C(=C\c3[nH]c(-c4ccc[nH]4)cc3OC)C1=C2` (configuration not stated) [METACYCLOPRODIGININE] the Activity was “Toxic”.
